Results from different studies.
Lines come from different studies, so protocols differ.

| Structure (SMILES) | target or system | test | test system | setting | quantity | result |
| --- | --- | --- | --- | --- | --- | --- |
| CC(=Nc1ccc(N=Cc2cnccn2)cc1)N(C)C | – | – | male Sprague-Dawley rat, plasma | intravenous, 20 mg/kg | half-life | 1.53 h |
| C/C(=N\c1ccc(O)cc1)c1cc2ccccc2n1C | – | – | male Sprague-Dawley rat, plasma | intravenous, 5 mg/kg, 5 min, single dose | concentration | 173 ng/mL |
| Nc1ccc(/C=C/C(=O)NCc2cc3cc(-c4ccc(C(=O)N5CCC(F)(F)CC5)cc4)cc(-c4ccc(F)cc4)c3o2)cn1 | – | – | rat, plasma | intravenous, 1 mg/kg | half-life | 5.61 h |
| CC1=C(C(=O)OC(C)C)C(c2cccc(O)c2)NC(=O)N1 (stereo not shown) | MCF-10A | cell growth or viability, MTT | – | 50 µM, 96 h | viability | 87% |
| O=C1CC[C@H](N2Cc3cc(N4CCN(CC5CCN(c6ccc([C@@H]7c8ccc(O)cc8CC[C@@H]7c7ccccc7)cc6)CC5)CC4)ccc3C2=O)C(=O)N1 | – | – | female Sprague-Dawley rat, plasma | oral, 20 mg/kg, fasted | half-life | 5.24 h |
| O=C(c1ccc(OCCN2CCCCC2)cc1)c1c(-c2ccc(O)cc2)sc2cc(O)ccc12 | Broad substrate specificity ATP-binding cassette transporter ABCG2 (ABCG2, Homo sapiens, UniProt Q9UNQ0) | transporter uptake, inhibitor | Sf9 | 10 µM, pH 7, cell membranes | inhibition | ~50% |
| COc1cc(C2NC(=O)NC(C)=C2C(=O)OC(C)C)cc(OC)c1OC (stereo not shown) | MCF-10A | cell growth or viability, MTT | – | 50 µM, 96 h | viability | 92% |
| N#C[C@@]12C[C@@H]1[C@@H](n1cnc3c(N[C@@H](C4CCC4)C4CC4)nc(I)nc31)[C@H](O)[C@@H]2O | – | – | male Wistar rat, plasma | oral, 1 mg/kg | half-life | 2.2 h |
| COc1cc(C2NC(=O)NC(C)=C2C(=O)OC(C)C)ccc1OCc1ccccc1 (stereo not shown) | MCF-10A | cell growth or viability, MTT | – | 50 µM, 96 h | viability | 91% |
| COc1cccc2c1C(=O)c1c(O)c3c(c(O)c1C2=O)C[C@@](O)(C(=O)CO)C[C@@H]3O[C@H]1C[C@H](N)[C@H](O)[C@H](C)O1 | K562 | cell growth or viability, MTT | – | 100 µg/mL | viability | 23.9% |
| CC1(CN)CCN(c2cnc3c(Sc4ccncc4Cl)n[nH]c3n2)CC1 | – | – | male Sprague-Dawley rat, plasma | oral, 10 mg/kg | half-life | 2.47 h |
| CC1=C(C(=O)OC(C)C)C(c2cccc(O)c2)NC(=S)N1 (stereo not shown) | MCF-10A | cell growth or viability, MTT | – | 50 µM, 96 h | viability | 93% |
| O=C(C=Cc1ccccc1)Nc1cc(-c2ccnc(N3CCC(O)CC3)c2)ccn1 | – | – | female Sprague-Dawley rat, plasma | intravenous, 5 mg/kg | half-life | 0.47 h |
